The list is not random: actives were taken first. Their share in the collection is about 3.7%.
SR-BI DiI-HDL act: SR-BI HDL lipid transfer activation. CHO ldlA[mSR-BI] cells, DiI-HDL uptake fluorescence, 3 h; 100 = double the neutral-control signal. activation, % at 12.5 µM. actives 0.096% (n = 320,000). AID 504775;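 active = mean replicate activation of at least 60% and every replicate at or above 60%; inconclusive = mean or all-replicate condition met, but not both; inactive = mean below 60% and not all replicates reaching 60%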
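Assay system: CHO ldlA[mSR-BI] cells, LDL receptor-null, SR-BI overexpressing; medium: Ham's F12 with 0.5% BSA, HEPES 25 mM, pH 7.4; also added: DiI-HDL 10 µg/mL; timing: 3 h uptake period with compound, 37 °C; signal: DiI fluorescence, bottom read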
AHR activator: activates the human aryl hydrocarbon receptor. P35869. AHR-responsive luciferase reporter cells, luminescence. activation, % at 5 µM. actives 2.5% (n = 320,000); in the data active = activation above about 47%
GAA850 FXN act: activators of GAA850 frataxin (FXN) promoter; HEK293 lucGAA850 FXN promoter luciferase reporter, 24 h; percent of 10 µM SAHA response; activation, % at 6 µM; actives 0.56% (n = 360,000);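 active = activation above the average of all compounds screened plus 3 SD, cutoff fixed separately per campaign, cut at about 7.5% in these data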
GASC-1 inh: blocks human GASC-1 demethylase activity; Q9H3R0; GST-JMJD2C(1-420) H3K9me3 demethylation, DELFIA europium; inhibition, % at 2.35 µM; actives 0.069% (n = 330,000); AID 2099;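 active = more than half of a compound's replicate wells show inhibition beyond 50%, single wells judged on their own value; inconclusive = some, but no more than half, of replicates pass 50% inhibition; inactive = no replicate passes 50% inhibition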;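 note: signal counts dimethyl H3K9 product captured on neutravidin plate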
Target sequence (Q9H3R0 1-420 limits assumed): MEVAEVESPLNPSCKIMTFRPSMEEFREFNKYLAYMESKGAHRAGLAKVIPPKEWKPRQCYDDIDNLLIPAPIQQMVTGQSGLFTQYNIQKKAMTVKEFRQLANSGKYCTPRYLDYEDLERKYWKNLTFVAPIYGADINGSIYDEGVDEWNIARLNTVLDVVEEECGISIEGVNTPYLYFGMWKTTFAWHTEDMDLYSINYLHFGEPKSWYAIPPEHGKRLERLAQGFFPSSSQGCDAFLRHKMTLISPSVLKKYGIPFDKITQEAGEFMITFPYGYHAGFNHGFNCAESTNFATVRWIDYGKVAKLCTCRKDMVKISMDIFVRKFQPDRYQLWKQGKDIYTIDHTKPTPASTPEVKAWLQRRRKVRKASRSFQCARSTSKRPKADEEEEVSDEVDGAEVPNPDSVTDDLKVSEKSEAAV
SR-BI DiI inh: blocks mouse SR-BI lipid uptake from DiI-HDL; inhibition, % at 12.5 µM; actives 0.96% (n = 320,000); Q61009; ldlA[mSR-BI] CHO cells, DiI-HDL uptake fluorescence, 3 h;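 active = mean replicate inhibition of at least 70% and a set share of replicates each scoring 70 or more; inconclusive = meets just one of the two criteria; inactive = fails both criteria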
GAA30 counter: activates GAA30 frataxin promoter, counter-screen for GAA850 activators; shares compounds with GAA850 FXN act; HEK293 lucGAA30 FXN promoter luciferase, 24 h; DMSO = 0%, 5 µM ipriflavone = 100%; activation, % at 6 µM; actives 66% (n = 1,900); AID 588350;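 active = mean activation above the mean of solvent-only control wells plus 3 SD, cut at about 22% in these data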;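 note: counterscreen of GAA850 promoter hits where activity marks nonselective or luminescence artifacts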
FXN GAA850 conf: GAA850 FXN promoter activation confirmation; shares compounds with GAA850 FXN act; HEK293 lucGAA850 FXN promoter luciferase reporter, 24 h; 100% = activation by SAHA; activation, % at 6 µM; actives 86% (n = 1,900);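 active = mean activation above a set limit taken from the primary screen, cut at about 8% in these data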
Of the large screens only hits and unclear results are named; the others gave an inactive call (follow-up assays come after a bar, where shown).

CCc1nc2sc(C#N)c(N)c2c2c1CCCC2	GAA850 FXN act 10.4 | GAA30 counter inactive | FXN GAA850 conf 14.2
COc1ccc(N2CCN(S(=O)(=O)c3c(C(=O)N4CCOCC4)c(C)n(C)c3C)CC2)cc1	none
COc1ccc(-c2c(-c3cc(OC)cc(OC)c3)n(C)c3ccc(-c4ccc5c(c4)OCCO5)cc23)cc1	none
COc1cc(C(=O)NC2CC(C)(C)NC(C)(C)C2)cc(OC)c1OC	none
O=C(CSCC(=O)Nc1cccc2ccccc12)Nc1cccc2ccccc12	GAA850 FXN act 14 (no result: SR-BI DiI-HDL act, SR-BI DiI inh) | GAA30 counter 23 | FXN GAA850 conf inactive
Cc1cc(Cl)ccc1OCCCC(=O)N/N=C/c1cccc([N+](=O)[O-])c1	none
O=C(NC1CCCCC1)C(c1cccs1)N(C(=O)Cc1c[nH]c2ccccc12)c1ccc(F)cc1 (stereo not given)	GAA850 FXN act 10 | GAA30 counter inactive | FXN GAA850 conf inactive
Cc1[nH]c2ccccc2c1/C=N/NC(=S)NCc1ccccc1	none
O=C(Nc1cccc(S(=O)(=O)N2CCOCC2)c1)C1CCCCN1S(=O)(=O)c1ccccc1 (stereo not given)	none (no result: AHR activator, GASC-1 inh)
Cc1nn(-c2ccccc2)c(N2CCCC2)c1/C=N/NC(=S)Nc1ccccc1C(F)(F)F	none
O=C(CSC1=NCCN1)Nc1cccc(C(F)(F)F)c1	GAA850 FXN act 9.6 | GAA30 counter 25 | FXN GAA850 conf 21
CS(=O)(=O)c1ccc(-c2cccc(NC(=O)c3ccc4c(c3)OCO4)c2)nn1	none (no result: SR-BI DiI-HDL act, AHR activator, GASC-1 inh, SR-BI DiI inh)
CCN(CC(=O)Nc1ccc2c(c1)OCCO2)C(=O)CN1C(=O)NC(C)(c2ccc(C)cc2)C1=O (stereo not given)	none
COc1ccc2c(c1)[C@H]1[C@H](CO2)[C@H](c2ccccc2)[C@]2(C)C(=O)N(Cc3ccc(C)cc3)CC(=O)N12	GAA850 FXN act 12.6 | GAA30 counter inactive | FXN GAA850 conf 9.0
CN(c1ccccc1)c1nc2ccsc2c(=O)s1	GAA850 FXN act 7.7 | GAA30 counter 94 | FXN GAA850 conf 36
CC1(C)CC2(OC2c2ccccc2)C(=O)c2ccccc21 (stereo not given)	none (no result: SR-BI DiI-HDL act, AHR activator, GASC-1 inh, SR-BI DiI inh)
CC(C)NC(=S)N1CCN(c2ncccn2)CC1	none
Cc1nc(N2N=C(c3ccc(Cl)cc3)CC2c2ccco2)sc1C(=O)N(C)C (stereo not given)	GAA850 FXN act 10.7 | GAA30 counter 26.5 | FXN GAA850 conf 21.9
CCC(C)c1ccccc1N1CC(C(=O)Nc2ccccc2N2CCCC2)CC1=O (stereo not given)	none
Cn1c(CCNS(=O)(=O)c2ccccc2)nnc1SCc1cccnc1	none
O=C(NCc1ccco1)c1ccc(Cn2c(=O)c3ccccc3n(Cc3cccc(Cl)c3)c2=O)cc1	GAA850 FXN act 11 | GAA30 counter inactive | FXN GAA850 conf inactive
CCn1c(SCc2nc3ccccc3s2)nc2cc(S(=O)(=O)N3CCOCC3)ccc21	GAA850 FXN act 11.7 | GAA30 counter 81.0 | FXN GAA850 conf 33.3
Clc1ccc(-c2csc(Nc3ccccc3)[n+]2Cc2ccco2)c(Cl)c1	GAA850 FXN act 7.9 (no result: AHR activator) | GAA30 counter 82.6 | FXN GAA850 conf 36.5
N#Cc1c(SCC(=O)Nc2ccccc2)nsc1SCC(=O)Nc1ccccc1	none
O=C(Nc1ncnc2sc3c(c12)CCCCC3)c1ccco1	GAA850 FXN act 12 (no result: SR-BI DiI-HDL act, SR-BI DiI inh) | GAA30 counter inactive | FXN GAA850 conf inactive
Cn1cc(CN2CCCC(CNC(=O)c3ccc4c(c3)OCO4)C2)c2ccccc21 (stereo not given)	GAA850 FXN act 10.9 | GAA30 counter inactive | FXN GAA850 conf 12.6
Oc1ccc(/C=N\Nc2nncc(-c3ccccc3)n2)cc1	GAA850 FXN act 8.7 | GAA30 counter 40 | FXN GAA850 conf 18
Cc1cccc(NC(=O)c2cc(-c3ccccn3)nc3ccccc23)c1C	none
COC(=O)c1c(-c2cccs2)csc1NC(=O)c1cccnc1	GAA850 FXN act 9.8 | GAA30 counter 69.4 | FXN GAA850 conf 25.7
CCOc1ccc(N(C(=O)CNC(=O)c2cccs2)C(C(=O)NCC2CCCO2)c2ccc(OC)c(OC)c2)cc1 (stereo not given)	none
NC(Cc1ccc(C(F)(F)F)cc1)c1csc(NC(=O)Nc2ccccc2Oc2ccccc2)n1 (stereo not given)	GAA850 FXN act 11.7 (no result: SR-BI DiI-HDL act, AHR activator, GASC-1 inh, SR-BI DiI inh) | GAA30 counter inactive | FXN GAA850 conf 8.2
c1ccc(CNc2nc(NCc3ccccc3)c3sccc3n2)cc1	GAA850 FXN act 10.2 (no result: SR-BI DiI-HDL act, AHR activator, GASC-1 inh, SR-BI DiI inh) | GAA30 counter 46.1 | FXN GAA850 conf 16.6
CCOCCCn1c(SCc2nc3ccccc3s2)nc2ccccc2c1=O	none
COC(C)c1oc2c(C)c3oc(=O)cc(C)c3cc2c1C (stereo not given)	none
Cc1c(CCC(=O)NCCCN2CCCC2=O)c(=O)oc2cc(O)ccc12	none
COc1cccc(-c2cc(C(=O)N3CCN(C(=O)c4ccco4)CC3)[nH]n2)c1	none
O=C(COc1ccc2ccccc2c1)Nc1cccnc1Cl	none (no result: SR-BI DiI-HDL act, SR-BI DiI inh)
Cc1ccc(Oc2nc3c(c(=O)n(C)c(=O)n3C)n2C)cc1C	none
COc1ccc(Cn2nnnc2CN(Cc2cc3cccc(C)c3[nH]c2=O)C2CCCC2)cc1	GAA850 FXN act 7.8 | GAA30 counter inactive | FXN GAA850 conf inactive
CS(=O)(=O)c1ccc(C(=O)OCC(=O)N2CCOCC2)cc1[N+](=O)[O-]	GAA850 FXN act 9.7 (no result: SR-BI DiI-HDL act, AHR activator, GASC-1 inh, SR-BI DiI inh) | GAA30 counter 82.8 | FXN GAA850 conf 38.6
COc1ccc(CC(N)c2csc(NC(=O)Nc3ccccc3Oc3ccccc3)n2)cc1 (stereo not given)	GAA850 FXN act 8.1 (no result: SR-BI DiI-HDL act, AHR activator, GASC-1 inh, SR-BI DiI inh) | GAA30 counter inactive | FXN GAA850 conf inactive
CCc1nc2sc(C(C)=O)c(N)c2c2c1CCCC2	none (no result: SR-BI DiI-HDL act, SR-BI DiI inh)
O=C(Nc1ccc2oc(-c3cccc4ccccc34)nc2c1)c1ncn[nH]1	GAA850 FXN act 8.8 | GAA30 counter 104.5 | FXN GAA850 conf 40.6
COc1ccccc1NC(=O)c1oc2ccccc2c1C	none (no result: SR-BI DiI-HDL act, AHR activator, GASC-1 inh, SR-BI DiI inh)
Brc1ccc(/C=N/Nc2nncc(-c3ccccc3)n2)o1	none (no result: SR-BI DiI-HDL act, GAA850 FXN act, SR-BI DiI inh)
c1ccc(-n2cnnc2SCc2nc3ccccc3s2)cc1	GAA850 FXN act 7.8 | GAA30 counter 93.7 | FXN GAA850 conf 26.4
OCC1CCCN(C(=S)Nc2ccc(Oc3ccccc3)cc2)C1 (stereo not given)	GAA850 FXN act 11 | GAA30 counter 105 | FXN GAA850 conf 34

Screening results (PubChem)
